Measurements reported in PMC8276234 (Journal of medicinal chemistry, 2019).
“Also recorded” adds a separate entry of the source.

Tests used:
b’ domain of PDI = b’ domain of PDI (Homo sapiens, UniProt P07237); experiment: ANS spectral scan; assay type: binding; conditions: 5 μM PDI, 100 μM compound
Summary of the method: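 Human PDI was preincubated with 100 μM compound or matching DMSO in TBS at 37 °C for 1 h. ANS was then added, followed by 20 min in the dark at 25 °C. Fluorescence spectrum: Ex 370 nm, Em 400–700 nm.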

PDI [1] = target: T1, PDI (Homo sapiens, UniProt P07237); experiment: PDI reductase assay; assay type: biochemical; conditions: for fold reduction of potency: replacing the nitrile in BAP2 (6) and 32 with a trifluoromethyl group; for PDI inhibitory activity (in words): PDI reductase assay
Summary of the method: (§1)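 N-terminal His-tagged human PDI was expressed in E. coli BL21(DE3) pLysS with 1 mM IPTG for 4 h at 37 °C. It was purified on Ni-NTA and dialyzed into 100 mM sodium phosphate, 2 mM EDTA, pH 7.0. PDI (0.4 μM) was preincubated 1 h with compound in phosphate/EDTA buffer with 8 μM DTT. DTT (500 μM) and bovine insulin (130 μM) were then added at room temperature. Aggregation was read at 620 nm. Percent activity came from the 0–80 min change, corrected for DTT alone.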

GBM cell = experiment: Combination with As2O3, GBM cell proliferation; assay type: cell-based
U87MG cells = experiment: Bromouridine RNA sequencing; assay type: cell-based, human; conditions: 10 μM compound 18, U87MG cells, 4 hours
Summary of the method: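 U87MG cells exposed to test compound or DMSO for 4 h, with 2 mM bromouridine added for the last 30 min. Total RNA was TRIzol-extracted, and Bru-labelled RNA was captured on anti-BrdU antibody magnetic beads, then sequenced. Reads were mapped to hg19. Genes were filtered to size >300 bp and mean RPKM >0.5, and ranked by transcription fold change versus control for pre-ranked GSEA.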

wild-type PDI = wild-type PDI (Homo sapiens, UniProt P07237); experiment: Thermal shift assay, wild-type PDI; assay type: binding; conditions: for stabilization of PDI to thermal denaturation: 100 μM; for increase of melting temperature: recombinant PDI, dose-dependent, up to 100 μM
Summary of the method: (§2)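 Purified PDI (wild-type, C53S/C397S or H256A; 0.5 mg/mL in 50 mM Tris, pH 7.0) was mixed with compound in DMSO and ROX dye. Samples were heated from 25 to 99 °C at 1 °C/min. Boltzmann melting temperature was compared with the 5% DMSO control.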

MMP9 = experiment: Western blot of cell lysates, MMP9; assay type: cell-based, human; conditions: U87MG cells, 10 μM (PACMA31 0.25 μM), 48 hours
Summary of the method: (§3)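 Treated U87MG cells were lysed by sonication in Tris/NaCl/Triton X-100/SDS buffer (pH 7.4) and spun at 13,500×g, 4 °C, 10 min. Protein was quantified by BCA. 30 μg per lane ran on 10% gels and transferred to PVDF. Primary antibodies were applied overnight at 4 °C. Fluorescent secondaries were imaged.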

A172 cells = experiment: Transwell migration assay; assay type: cell-based, human; conditions: 4 hours
Summary of the method: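 Treated A172 cells (1 x 10^5) were seeded into inserts with 8.0 µm PET membranes in serum-free medium. The lower well held DMEM with 10% FBS, and FBS-free wells served as control. After 4 h, cells were Giemsa-stained and 5 fields per well were imaged at 10X.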

C53S/C397S PDI = C53S/C397S PDI (Homo sapiens, UniProt P07237, C397S/C53S); experiment: Thermal shift assay, C53S/C397S PDI; assay type: binding; conditions: 100 μM
Summary of the method: as §2

H256A PDI [2] = target: T2, H256A PDI (Homo sapiens, UniProt P07237, H256A); experiment: PDI reductase assay, H256A mutant PDI; assay type: biochemical; conditions: 10 μM
Summary of the method: as §1

PDI [3] = target: T1, PDI; experiment: PDI reductase assay after competition with N-acetyl cysteine; assay type: biochemical; conditions: compound 40 μM; 0, 1, 2 or 5 mM NAC
Summary of the method: as §1

H256A PDI [4] = target: T2, H256A PDI; experiment: Thermal shift assay, H256A PDI; assay type: binding; conditions: 100 μM
Summary of the method: as §2

[5] = tested on: HFF-1 normal human fibroblast cells; experiment: MTT assay in normal fibroblasts; assay type: cell-based; conditions: potency in NU04 versus HFF-1 cells
MMP2 = experiment: Gelatin zymography and Western blot of conditioned media; assay type: cell-based, human; conditions: U87MG cells, 10 μM (PACMA31 0.25 μM), 48 hours
Summary of the method: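 U87MG cells (0.5 x 10^6/well) attached overnight and were serum-starved 12 h before treatment. Cleared conditioned media (5 µg protein) ran on 10% SDS-PAGE with 0.1% gelatin. Gels were washed in 2.5% Triton X-100 Tris/CaCl2/ZnCl2 buffer, incubated overnight at 37 °C, then Coomassie R-250 stained and destained. Cleaved MMP2 in media was also assessed by Western blot.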

D54 cells = experiment: Clonogenic survival assay with ionizing radiation; assay type: cell-based; conditions: 1 μM, 0-6 Gy
Summary of the method: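 D54 monolayer cells (37 °C, 5% CO2, mycoplasma-tested, STR-authenticated) were irradiated at 0, 1, 2, 4 or 6 Gy and plated immediately at 200, 200, 400, 600 and 1000 cells/well. Test compounds (1 μM), reference inhibitor (0.05 μM) or DMSO were added. After 10–12 days, colonies were stained with 0.1% crystal violet.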

GRP78 = experiment: Western blot, GRP78 expression; assay type: cell-based, human; conditions: U87MG cells; 20 μM (PACMA31 1.0 μM), 24 hours
Summary of the method: as §3

EIF2α = experiment: Western blot, phosphorylation of EIF2α; assay type: cell-based, human; conditions: U87MG and A172 cells; 20 μM (PACMA31 1.0 μM), 2 hours
Summary of the method: as §3

Sequence of C53S/C397S PDI (P07237 18-508 C53S/C397S): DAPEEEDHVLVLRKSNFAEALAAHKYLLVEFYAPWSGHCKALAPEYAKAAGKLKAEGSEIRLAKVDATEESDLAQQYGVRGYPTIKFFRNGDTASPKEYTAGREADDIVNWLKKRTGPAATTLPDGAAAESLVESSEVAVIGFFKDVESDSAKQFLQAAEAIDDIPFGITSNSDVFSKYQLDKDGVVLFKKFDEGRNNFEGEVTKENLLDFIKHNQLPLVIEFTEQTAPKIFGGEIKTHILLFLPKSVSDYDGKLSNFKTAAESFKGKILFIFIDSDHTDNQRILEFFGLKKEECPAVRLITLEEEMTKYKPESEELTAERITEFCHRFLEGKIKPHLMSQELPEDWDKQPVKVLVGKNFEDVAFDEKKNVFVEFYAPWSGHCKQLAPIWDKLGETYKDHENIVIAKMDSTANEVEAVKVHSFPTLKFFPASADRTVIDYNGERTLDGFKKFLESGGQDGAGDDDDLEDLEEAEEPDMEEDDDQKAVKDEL
T2 sequence (P07237 18-508 H256A): as the sequence (P07237 18-508 C53S/C397S) above, with S36C, H239A, S380C counted along it
T1 sequence (P07237 18-508): as the sequence (P07237 18-508 C53S/C397S) above, with S36C, S380C counted along it
Sequence of b’ domain of PDI (P07237 18-508): as the sequence (P07237 18-508 C53S/C397S) above, with S36C, S380C counted along it
Sequence of wild-type PDI (P07237 18-508): as the sequence (P07237 18-508 C53S/C397S) above, with S36C, S380C counted along it

SMILES: COc1ccc(C(=O)/C=C/c2cccc(C#N)c2)cc1 [Compound 8, (E)-3-(3-(4-Methoxyphenyl)-3-oxoprop-1-en-1-yl)benzonitrile]
- effect on ANS fluorescence (b’ domain of PDI): did not hinder dye fluorescence

SMILES: N#Cc1cccc(/C=C/C(=O)c2ccc(Br)cc2)c1 [Compound 10, (E)-3-(3-(4-Bromophenyl)-3-oxoprop-1-en-1-yl)benzonitrile]
- fold decrease in the inhibition of PDI activity (PDI [1]; replacement of the hydroxyl group (6) with bromine): 2 fold

SMILES: N#Cc1cccc(/C=C/C(=O)c2ccc(S(N)(=O)=O)cc2)c1 [Compound 13, (E)-4-(3-(3-Cyanophenyl)acryloyl)benzenesulfonamide]
- inhibition of GBM cell proliferation in combination with As2O3 (GBM cell): synergistically

SMILES: CN(C)S(=O)(=O)c1ccc(C(=O)/C=C/c2cccc(C#N)c2)cc1 [Compound 14, (E)-4-(3-(3-Cyanophenyl)acryloyl)-N,N-dimethylbenzenesulfonamide]
- inhibition of GBM cell proliferation in combination with As2O3 (GBM cell): synergistically

SMILES: CCN(CC)S(=O)(=O)c1ccc(C(=O)/C=C/c2cccc(C#N)c2)cc1 [Compound 15, (E)-4-(3-(3-Cyanophenyl)acryloyl)-N,N-diethylbenzenesulfonamide]
- inhibition of GBM cell proliferation in combination with As2O3 (GBM cell): synergistically

SMILES: CCCCCN(CCCCC)S(=O)(=O)c1ccc(C(=O)/C=C/c2cccc(C#N)c2)cc1 [Compound 18, (E)-4-(3-(3-Cyanophenyl)acryloyl)-N,N-dipentylbenzenesulfonamide]
- Fold Change in transcription, AKAP5 (U87MG cells): −3.4
- Fold Change in transcription, ANKRD36B (U87MG cells): −2.8
- Fold Change in transcription, BARD1 (U87MG cells): −2.3
- Fold Change in transcription, BBS10 (U87MG cells): −2.3
- Fold Change in transcription, CCNA2 (U87MG cells): −2.3
- Fold Change in transcription, CHSY3 (U87MG cells): −2.6
- Fold Change in transcription, DUT (U87MG cells): −2.3
- Fold Change in transcription, FBXO43 (U87MG cells): −2.7
- Fold Change in transcription, FPGT (U87MG cells): −2.3
- Fold Change in transcription, HIST1H2BC (U87MG cells): −2.3
- Fold Change in transcription, KCTD4 (U87MG cells): −2.8
- Fold Change in transcription, LYPD6 (U87MG cells): −3.1
- Fold Change in transcription, MYBL1 (U87MG cells): −2.6
- Fold Change in transcription, SLITRK5 (U87MG cells): −3.6
- Fold Change in transcription, ST8SIA4 (U87MG cells): −3.1
- Fold Change in transcription, ZNF404 (U87MG cells): −2.7
- stabilization of PDI to thermal denaturation (wild-type PDI): did not stabilize PDI
- MMP9 expression (MMP9): decreased
- transwell migration (A172 cells; 10 μM): inhibited migration
- transwell migration (A172 cells; 30 μM): inhibited migration

SMILES: N#Cc1cccc(/C=C/C(=O)c2cnccn2)c1 [Compound 29, (E)-3-(3-Oxo-3-(pyrazin-2-yl)prop-1-en-1-yl)benzonitrile]
- effect on ANS fluorescence (b’ domain of PDI): did not hinder dye fluorescence

SMILES: COC(=O)c1cccc(/C=C/C(=O)c2cccc(O)c2)c1 [Compound 46, Methyl-(E)-3-(3-(3-hydroxyphenyl)-3-oxoprop-1-en-1-yl)benzoate]
- increase of melting temperature (wild-type PDI): more than 1 °C
- stabilization (thermal shift) in the C53S/C397S mutant (C53S/C397S PDI): not abolished
- activity against H256A mutant PDI (H256A PDI [2]): abolished upon mutation
- activity after competition with N-acetyl cysteine (NAC) (PDI [3]): abolished by 5 mM NAC, but not by lower concentrations
- stabilization (thermal shift) in the H256A mutant (H256A PDI [4]): not abolished

SMILES: O=C(/C=C/c1cccc(C(F)(F)F)c1)c1ccc(O)cc1 [Compound 55, (E)-1-(4-Hydroxyphenyl)-3-(3-(trifluoromethyl)phenyl)prop-2-en-1-one]
- fold reduction of potency (PDI [1]): 2 to 4 fold

SMILES: O=C(/C=C/c1ccc(C(F)(F)F)cc1)c1ccc(O)cc1 [Compound 57, (E)-1-(4-Hydroxyphenyl)-3-(4-(trifluoromethyl)phenyl)prop-2-en-1-one]
- fold reduction of potency (PDI [1]): 2 to 4 fold

SMILES: CCCCCN(CCCCC)S(=O)(=O)c1ccc(C(=O)/C=C/c2cccc(O)c2)cc1 [Compound 59, (E)-4-(3-(3-Hydroxyphenyl)acryloyl)-N,N-dipentylbenzenesulfonamide]
- increase of melting temperature (wild-type PDI): more than 1 °C
- stabilization (thermal shift) in the C53S/C397S mutant (C53S/C397S PDI): not abolished
- MMP9 expression (MMP9): decreased
- Fold Difference [5]: 3.8
- activity against H256A mutant PDI (H256A PDI [2]): active against the H256A mutant; also recorded: not His256-dependent
- effect on ANS fluorescence (b’ domain of PDI): competes with ANS
- transwell migration (A172 cells; 30 μM): inhibited migration
- activity after competition with N-acetyl cysteine (NAC) (PDI [3]): abolished by 5 mM NAC, but not by lower concentrations
- stabilization (thermal shift) in the H256A mutant (H256A PDI [4]): not abolished

SMILES: O=C(/C=C/c1ccc(-c2cccnc2)cc1)c1cccc(O)c1 [Compound 68, (E)-1-(3-Hydroxyphenyl)-3-(4-(pyridin-3-yl)phenyl)prop-2-en-1-one]
- MMP2 activity and secretion (MMP2): inhibit MMP2 activity and secretion
- increase of melting temperature (wild-type PDI): more than 1 °C
- stabilization (thermal shift) in the C53S/C397S mutant (C53S/C397S PDI): not abolished
- MMP9 expression (MMP9): decreased
- synergy with ionizing radiation (IR) (D54 cells): synergized with IR
- activity against H256A mutant PDI (H256A PDI [2]): abolished upon mutation
- activity after competition with N-acetyl cysteine (NAC) (PDI [3]): unaffected by up to 5 mM NAC
- stabilization (thermal shift) in the H256A mutant (H256A PDI [4]): not abolished

SMILES: O=C(/C=C/c1ccc(-c2ccncc2)cc1)c1cccc(O)c1 [Compound 69, (E)-1-(3-Hydroxyphenyl)-3-(4-(pyridin-4-yl)phenyl)prop-2-en-1-one]
- stabilization of PDI to thermal denaturation (wild-type PDI): did not stabilize PDI

SMILES: O=C(/C=C/c1ccc(O)cc1)c1ccccc1O [NC587]
- PDI inhibitory activity (in words) (PDI [1]): inactive

SMILES: O=C(/C=C/c1ccccc1O)c1ccccc1O [NC588]
- PDI inhibitory activity (in words) (PDI [1]): inactive

SMILES: O=C(/C=C/c1cccc(O)c1)c1ccccc1O [NC589]
- PDI inhibitory activity (in words) (PDI [1]): inactive

SMILES: C#CC(=O)N(c1ccc(OC)cc1OC)C(C(=O)NCC(=O)OCC)c1cccs1 (stereo not drawn) [PACMA31, reference compound]
- MMP2 activity and secretion (MMP2): inhibit MMP2 activity and secretion
- stabilization of PDI to thermal denaturation (wild-type PDI): does not stabilize PDI
- MMP9 expression (MMP9): decreased
- expression of GRP78 (GRP78): increase in expression of GRP78
- effect on ANS fluorescence (b’ domain of PDI): did not hinder dye fluorescence
- phosphorylation of EIF2α (EIF2α): did not induce phosphorylation of EIF2α
- transwell migration (A172 cells; 30 μM): inhibited migration
- activity after competition with N-acetyl cysteine (NAC) (PDI [3]): significantly abolished

SMILES: C[C@]12CC[C@@H]3c4ccc(O)cc4CC[C@H]3[C@@H]1CC[C@@H]2O [estradiol, reference compound]
- stabilization of PDI to thermal denaturation (wild-type PDI): stabilizes PDI to thermal denaturation
- increase of melting temperature (wild-type PDI): more than 1 °C
- stabilization (thermal shift) in the C53S/C397S mutant (C53S/C397S PDI): but not the C53S/C397S mutant
- stabilization (thermal shift) in the H256A mutant (H256A PDI [4]): abolished
